In ChEMBL document CHEMBL6134775, “Breaking boundaries in diabetic nephropathy treatment: design and synthesis of novel steroidal SGLT2 inhibitors” (RSC Med Chem, 2025):
Activity calls are given as the source filed them. The calls are words filed in the database; no cut-off is given here.

What was measured:
[1] = test system: NRK-52E; experiment: Cytotoxicity against rat NRK-52E cells assessed as reduction in cell viability at 1 to 50 uM pretreated with 33 mM glucose for 6 hrs followed by compound addition and measured after 24 hrs by Alamar blue dye based microplate reader analysis; type: toxicity; conditions: dose 1-50 µM
How it was run: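 Alamar blue assay in NRK-52E cells grown in high-glucose DMEM with 10% FBS at 37 °C, 5% CO2. At 80-90% confluency, cells got 33 mM glucose for 6 h, then compound at 1-50 μM (vehicle 0.1% DMSO + 1XPBS) for 24 h. Dye incubation 4 h; OD read at 570 and 600 nm. Viability expressed as the absorbance ratio to the vehicle control.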

[2] = target: T1, Sodium/glucose cotransporter 2 (Rattus norvegicus) (UniProt P53792); experiment: Inhibition of SGLT2-mediated glucose uptake in rat NRK-52E cells assessed as reduction in glucose uptake by measuring fold change at 500 nM preincubated with 33 mM glucose for 6 hrs followed by compound addition and measured after 24 hrs by fluorescence based microplate reader analysis; type: cell-based
T1 sequence (whole entry): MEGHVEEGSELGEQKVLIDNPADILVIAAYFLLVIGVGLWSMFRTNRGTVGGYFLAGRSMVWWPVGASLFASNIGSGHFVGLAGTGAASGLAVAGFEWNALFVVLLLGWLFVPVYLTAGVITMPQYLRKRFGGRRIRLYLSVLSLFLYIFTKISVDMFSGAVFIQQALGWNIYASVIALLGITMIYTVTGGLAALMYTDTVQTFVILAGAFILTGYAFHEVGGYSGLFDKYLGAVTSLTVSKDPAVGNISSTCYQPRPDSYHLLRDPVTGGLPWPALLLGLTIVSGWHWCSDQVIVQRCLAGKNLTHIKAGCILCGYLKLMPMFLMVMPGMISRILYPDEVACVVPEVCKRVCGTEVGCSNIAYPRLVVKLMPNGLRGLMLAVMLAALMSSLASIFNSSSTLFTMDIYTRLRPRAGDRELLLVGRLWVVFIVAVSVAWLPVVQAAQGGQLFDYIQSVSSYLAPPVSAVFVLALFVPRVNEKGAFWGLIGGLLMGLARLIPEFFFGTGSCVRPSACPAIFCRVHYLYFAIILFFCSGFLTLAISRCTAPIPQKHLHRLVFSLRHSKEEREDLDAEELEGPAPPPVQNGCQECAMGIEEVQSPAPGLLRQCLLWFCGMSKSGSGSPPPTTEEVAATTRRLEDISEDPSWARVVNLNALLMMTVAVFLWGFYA
How it was run: (§1)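 6-NBDG uptake in NRK-52E cells seeded at 1×10^4/well, exposed to 33 mM glucose for 6 h, then to compound (1, 5, 10 μM; dose series 100 nM-10 μM; vehicle 0.1% DMSO + 1XPBS) for 24 h. Cells were rinsed in Na+-free buffer and given 20 μM 6-NBDG in Na+ or Na+-free HEPES buffer (pH 7.4) for 20 min at 37 °C. After lysis in 1% Triton X (pH 10) plus DMSO, fluorescence was read at 470/540 nm. Results are fold change vs control; n = 3.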

[3] = test system: NRK-52E; experiment: Inhibition of fibronectin expression in glucose induced rat NRK-52E cells at 0.005 to 5 uM by Western blotting analysis; type: functional, cell-based; conditions: dose 0.005-5 µM
[4] = target: T1, Sodium/glucose cotransporter 2 (Rattus norvegicus); experiment: Inhibition of SGLT2-mediated glucose uptake in rat NRK-52E cells assessed as fold decrease in reduction of glucose uptake at 1 uM preincubated with 33 mM glucose for 6 hrs followed by compound addition and measured after 24 hrs by fluorescence based microplate reader analysis relative to glucose alone; type: cell-based; how it was run: as §1
[5] = test system: NRK-52E; experiment: Downregulation of TGF-beta1 expression in glucose induced rat NRK-52E cells at 0.005 to 5 uM by Western blotting analysis; type: functional, cell-based; conditions: dose 0.005-5 µM
[6] = test system: NRK-52E; experiment: Downregulation of SGLT2 protein expression in glucose-induced rat NRK-52E cells at 1 to 5 uM by Western blotting analysis; type: functional, cell-based; conditions: dose 1-5 µM
How it was run: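 NRK-52E cells got 33 mM glucose for 6 h, then compound for 24 h, and were lysed in RIPA with protease/phosphatase inhibitors; protein was measured by BCA. Samples of about 20-30 μg were run on 10% SDS-PAGE and transferred to nitrocellulose. Blots were blocked in 1% BSA, probed with anti-SGLT2 (1:1000) overnight at 4 °C, then HRP anti-rabbit (1:1000) for 2 h, and detected by ECL with densitometry. β-actin served as loading control; three repeats.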

[7] = test system: NRK-52E; experiment: Inhibition of collagen-IV expression in glucose induced rat NRK-52E cells at 0.005 to 5 uM by Western blotting analysis; type: functional, cell-based; conditions: dose 0.005-5 µM
[8] = test system: NRK-52E; experiment: Downregulation of IL-6 expression in glucose induced rat NRK-52E cells at 0.005 to 5 uM by Western blotting analysis; type: functional, cell-based; conditions: dose 0.005-5 µM
[9] = test system: NRK-52E; experiment: Downregulation of NOX-4 expression in glucose induced rat NRK-52E cells at 1 to 5 uM by Western blotting analysis; type: functional, cell-based; conditions: dose 1-5 µM
[10] = target: T1, Sodium/glucose cotransporter 2 (Rattus norvegicus); experiment: Inhibition of SGLT2-mediated glucose uptake in rat NRK-52E cells assessed as reduction in glucose uptake at 1 to 10 uM preincubated with 33 mM glucose for 6 hrs followed by compound addition and measured after 24 hrs by fluorescence based microplate reader analysis; type: cell-based; conditions: dose 1-10 µM; how it was run: as §1
[11] = test system: NRK-52E; experiment: Inhibition of ROS generation in rat NRK-52E cells assessed as reduction in intracellular ROS generation at […] preincubated with glucose for 6 hrs followed by compound addition and measured after 24 hrs by DCFDA staining based spectrofluorometric analysis relative to glucose alone; type: functional, cell-based
How it was run: (§2)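 NRK-52E cells in 24-well plates got 33 mM glucose for 6 h, then compound at 100 nM-10 μM (vehicle 0.1% DMSO + 1XPBS) for 24 h. Cells were loaded with 10 μM H2DCFDA for 30 min at 37 °C in the dark, lysed with 1% Triton X-100 and DMSO. Fluorescence was read at 480/530 nm in triplicate; the glucose-only signal was set as 100%.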

[12] = test system: Mitochondrial membrane; experiment: Restoration of mitochondrial membrane depolarization in glucose induced rat NRK-52E cells assessed as increase in green fluorescence intensity at […] pretreated with glucose for 6 hrs followed by compound addition and measured after 24 hrs by rhodamine-123 staining based cytofluorimetric analysis; type: cell membranes
How it was run: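 NRK-52E cells (2×10^5/well) received 33 mM glucose for 6 h, then compound at 500 nM, 1 or 5 μM for 24 h. They were stained with 200 ng/mL rhodamine 123 for 30 min at 37 °C, washed, and analysed by flow cytometry.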

[13] = test system: NRK-52E; experiment: Induction of AMPK phosphorylation in glucose induced rat NRK-52E cells at 1 to 5 uM by Western blotting analysis; type: cell-based; conditions: filed as activator, dose 1-5 µM
[14] = target: T2, Sodium/glucose cotransporter 2 (Rattus norvegicus, UniProt P53792); experiment: Inhibition of SGLT2-mediated glucose uptake in rat NRK-52E cells assessed as reduction in glucose uptake preincubated with 33 mM glucose for 6 hrs followed by compound addition and measured after 24 hrs by fluorescence based microplate reader analysis; type: cell-based; how it was run: as §1
T2 sequence (P53792 whole entry): T1 sequence (whole entry)

[15] = test system: NRK-52E; experiment: Inhibition of ROS generation in rat NRK-52E cells assessed as reduction in intracellular ROS generation at 0.25 to 10 uM preincubated with glucose for 6 hrs followed by compound addition and measured after 24 hrs by DCFDA staining based spectrofluorometric analysis; type: functional, cell-based; conditions: dose 0.25-10 µM; how it was run: as §2
[16] = test system: NRK-52E; experiment: Effect of SGLT1 protein expression in glucose-induced rat NRK-52E cells at 1 to 5 uM by Western blotting analysis; type: functional, cell-based; conditions: dose 1-5 µM
[17] = test system: NRK-52E; experiment: Inhibition of NF-kappaB activation in glucose induced rat NRK-52E cells at 0.005 to 5 uM by Western blotting analysis; type: cell-based; conditions: dose 0.005-5 µM

SMILES: C[C@]12CC[C@H](O)CC1=CC[C@@H]1[C@@H]2CC[C@]2(C)c3c(cnc4cc(-c5ccccc5)nn34)C[C@@H]12
- Activity [1]: Non-toxic

SMILES: CC(=O)O[C@H]1CC[C@@]2(C)C(=CC[C@@H]3[C@@H]2CC[C@]2(C)c4c(cnc5nc6c(Cl)cccc6n45)C[C@@H]32)C1
- Activity [1]: Non-toxic

SMILES: C[C@]12CC[C@H](O)CC1=CC[C@@H]1[C@@H]2CC[C@]2(C)c3c(cnc4cc(-c5ccc(Cl)cc5)nn34)C[C@@H]12
- Activity [1]: Non-toxic

SMILES: CC(=O)O[C@H]1CC[C@@]2(C)C(=CC[C@@H]3[C@@H]2CC[C@]2(C)c4c(cnc5nc6ccccc6n45)C[C@@H]32)C1
- Activity [1]: Non-toxic

SMILES: C[C@]12CC[C@H](O)CC1=CC[C@@H]1[C@@H]2CC[C@]2(C)c3c(cnc4nc5ccccc5n34)C[C@@H]12
- Activity [1]: Non-toxic
- fold change (FC) [2]: 1.4
- inhibition [3]: Active
- fold change (FC) [4]: 2
- Activity [5]: Active
- Activity [6]: Active
- inhibition [7]: Active
- Activity [8]: Active
- Activity [9]: Active
- inhibition [10]: Active
- inhibition [11]: Active
- Activity [12]: Active
- Activity [13]: Active
- IC50 [14]: 2.91 nM
- inhibition [15]: Active; Significant Decrease Observed
- Activity [16]: inactive
- inhibition [17]: Active

SMILES: CC(=O)O[C@H]1CC[C@@]2(C)C(=CC[C@@H]3[C@@H]2CC[C@]2(C)c4c(cnc5nc6ccc(Cl)cc6n45)C[C@@H]32)C1
- Activity [1]: Non-toxic

SMILES: CC(=O)O[C@H]1CC[C@@]2(C)C(=CC[C@@H]3[C@@H]2CC[C@]2(C)c4c(cnc5c(C#N)cnn45)C[C@@H]32)C1
- Activity [1]: Non-toxic

SMILES: C[C@]12CC[C@H](O)CC1=CC[C@@H]1[C@@H]2CC[C@]2(C)c3c(cnc4cc(-c5ccc(Br)cc5)nn34)C[C@@H]12
- Activity [1]: Non-toxic

SMILES: CC(=O)O[C@H]1CC[C@@]2(C)C(=CC[C@@H]3[C@@H]2CC[C@]2(C)c4c(cnc5nc6cc(Cl)ccc6n45)C[C@@H]32)C1
- Activity [1]: Non-toxic

SMILES: CC(=O)O[C@H]1CC[C@@]2(C)C(=CC[C@@H]3[C@@H]2CC[C@]2(C)c4c(cnc5cc(-c6ccc(Br)cc6)nn45)C[C@@H]32)C1
- Activity [1]: Non-toxic

SMILES: C[C@]12CC[C@H](O)CC1=CC[C@@H]1[C@@H]2CC[C@]2(C)c3c(cnc4nc5c(Cl)cccc5n34)C[C@@H]12
- Activity [1]: Non-toxic

SMILES: COc1cccc2nn3c4c(cnc3c12)C[C@H]1[C@@H]2CC=C3C[C@@H](OC(C)=O)CC[C@]3(C)[C@H]2CC[C@]41C
- Activity [1]: Non-toxic
- inhibition [10]: inactive

SMILES: CC(=O)O[C@H]1CC[C@@]2(C)C(=CC[C@@H]3[C@@H]2CC[C@]2(C)c4c(cnc5cc(-c6ccc(Cl)cc6)nn45)C[C@@H]32)C1
- Activity [1]: Non-toxic

SMILES: C[C@]12CC[C@H](O)CC1=CC[C@@H]1[C@@H]2CC[C@]2(C)c3c(cnc4nc5cc(Cl)ccc5n34)C[C@@H]12
- Activity [1]: Non-toxic

SMILES: COc1cccc2nn3c4c(cnc3c12)C[C@H]1[C@@H]2CC=C3C[C@@H](O)CC[C@]3(C)[C@H]2CC[C@]41C
- Activity [1]: Non-toxic
- inhibition [10]: inactive

SMILES: Cc1ccc([C@@H]2O[C@H](CO)[C@@H](O)[C@H](O)[C@H]2O)cc1Cc1ccc(-c2ccc(F)cc2)s1 [CANAGLIFLOZIN ANHYDROUS]
- IC50 [14]: 2.35 nM

SMILES: CC(=O)O[C@H]1CC[C@@]2(C)C(=CC[C@@H]3[C@@H]2CC[C@]2(C)c4c(cnc5cc(-c6ccccc6)nn45)C[C@@H]32)C1
- Activity [1]: Non-toxic
